The test system of data set [1] is MCF7. The experiment in a line: Cytotoxicity against human MCF7 cells after 96 hrs by MTT assay. It is filed as functional. The following applies: MCF7, 96 h. The method, boiled down: (§1)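 Solid tumour lines were seeded at 1 × 10^5 cells/ml in line-specific media with 10% FCS and antibiotics. Serial dilutions from a 100 mM DMSO stock were added. After 96 h at 37 °C in 5% CO2, viability was read by MTT. The 50% growth-inhibiting concentration (µM) was obtained by linear regression versus untreated controls. Values are means of three independent determinations.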
(Tetrazolium dyes change colour on reduction, which living cells bring about.)

The test system of data set [2] is SK-MES-1. The data set is described as follows: Cytotoxicity against human SKMES1 cells after 96 hrs by MTT assay. Type of data set: functional. The following applies: SK-MES-1, 96 h. A digest of the protocol: as §1
For data set [3], the system named is HepG2. The data set is described as follows: Cytotoxicity against human HepG2 cells after 96 hrs by MTT assay. Type of data set: functional. The following applies: HepG2, 96 h. The method, boiled down: as §1
Data set [4] is described as follows: Cytotoxicity against human MT4 cells after 96 hrs by MTT assay. Type of data set: cell-based.
The subject of data set [5] is CCRF-CEM. The experiment in a line: Cytotoxicity against human CCRF-CEM cells after 96 hrs by MTT assay. It is filed as functional. A digest of the protocol: (§2)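 Haematological tumour lines were seeded at 1 × 10^5 cells/ml in RPMI-1640 with 10% FCS plus penicillin/streptomycin. Serial dilutions from a 100 mM DMSO stock were added. After 96 h at 37 °C in 5% CO2, viability was read by MTT. The 50% proliferation-inhibiting concentration (µM) was obtained by linear regression against untreated controls, which completed at least three rounds of multiplication. Values are means of three determinations.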

In data set [6] the test system is WIL2-NS. The data set is described as follows: Cytotoxicity against human WIL2-NS cells after 96 hrs by MTT assay. Type of data set: functional. A digest of the protocol:
as §2

The subject of data set [7] is DU-145. The experiment in a line: Cytotoxicity against human DU145 cells after 96 hrs by MTT assay. It is filed as functional. The settings on record: DU-145, 96 h. A digest of the protocol: as §1
The subject of data set [8] is SK-MEL-28. The experiment in a line: Cytotoxicity against human SK-MEL-28 cells after 96 hrs by MTT assay. Type of data set: functional. The settings on record: SK-MEL-28, 96 h. A digest of the protocol:
as §1

The subject of data set [9] is CCRF-SB. The data set is described as follows: Cytotoxicity against human CCRF-SB cells after 96 hrs by MTT assay. Type of data set: functional. The method, boiled down: as §2

SMILES strings stand for the structures.

A word on the CC50: it is the concentration giving 50% cytotoxicity. As to `CC[C@@]1(O)C(=O)OCc2c1cc1n(c2=O)Cc2cc3ccccc3nc2-1` [CAMPTOTHECIN], the CC50 in data set [1] stood at 80 nM; in [2] it was 50 nM; in data set [3], 40 nM; in data set [5], 3 nM; in [6], 5 nM; in data set [7] it was 80 nM. The results for the CC50 in data set [8] and in [9] were 70 nM and 4 nM, respectively. This compound also showed a CC50 at 96 h in [4] of 4 nM.

(Values after ChEMBL document CHEMBL2062460, “Disubstituted thiourea derivatives and their activity on CNS: synthesis and biological evaluation” (Eur J Med Chem, 2012).)
